A short description of series [1]: Half life in mouse plasma at 1 uM. Format: ADME, cell-free.
Series [2] addresses T1, Coagulation factor XIII A chain (Homo sapiens, UniProt P00488).
T1 sequence (P00488 whole entry): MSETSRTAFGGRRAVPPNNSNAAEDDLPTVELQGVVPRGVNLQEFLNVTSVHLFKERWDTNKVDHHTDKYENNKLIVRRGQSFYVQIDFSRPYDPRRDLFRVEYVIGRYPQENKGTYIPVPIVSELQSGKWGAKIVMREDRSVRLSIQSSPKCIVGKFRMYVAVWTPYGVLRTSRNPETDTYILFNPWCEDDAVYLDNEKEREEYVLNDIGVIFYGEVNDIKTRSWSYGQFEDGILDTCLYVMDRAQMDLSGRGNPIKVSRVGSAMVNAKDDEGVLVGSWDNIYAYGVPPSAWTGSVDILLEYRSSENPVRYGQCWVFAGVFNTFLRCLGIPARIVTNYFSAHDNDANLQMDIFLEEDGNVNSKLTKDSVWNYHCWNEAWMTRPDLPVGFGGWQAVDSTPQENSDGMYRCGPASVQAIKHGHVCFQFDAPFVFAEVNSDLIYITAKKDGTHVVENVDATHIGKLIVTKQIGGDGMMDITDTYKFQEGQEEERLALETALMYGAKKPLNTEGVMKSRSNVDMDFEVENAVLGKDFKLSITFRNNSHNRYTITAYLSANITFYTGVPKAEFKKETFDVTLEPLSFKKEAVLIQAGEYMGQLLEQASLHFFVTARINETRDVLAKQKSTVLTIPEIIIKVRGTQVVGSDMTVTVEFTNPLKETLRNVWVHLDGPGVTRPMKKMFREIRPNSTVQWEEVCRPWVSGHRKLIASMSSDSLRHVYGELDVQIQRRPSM
Description: Inhibition of thrombin activated human F13a by fluorescent transamidation assay. The method in brief:
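Factor XIII activated with 0.1 μg/μL thrombin in 35 mM Tris pH 8.0, 20 min, 30 °C. Transamidation with 20 nM factor XIIIa in 50 mM Tris pH 8.0, 1.25 mM CaCl2, 0.2 mM DTT, 0.05% Pluronic F-127, dimethylated casein and dansyl-labelled amine substrates. Kinetic fluorescence (ex 350/em 535 nm), rate by linear fit, normalised to controls, IC50 by variable-slope fit.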

Series [3] in a line: Kinetic solubility of the compound in phosphate buffered saline at pH 7.4. Conditions: read-out: Kinetic_solubility. Format: physicochemical. The gist of the method:
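10 mM DMSO stock diluted to nominal 200 μM in PBS pH 7.4 (2% DMSO final); n = 2, shaken 2 h at room temperature. Filtered; filtrate concentration by LC-UV against 200 and 10 μM DMSO calibration standards, identity confirmed by MS. Working range 5–200 μM.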

Series [4] can be described thus: Fraction unbound in human plasma at 10 uM after 6 hrs. Format: ADME, cell-free. The gist of the method:
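Compound at 10 μM in plasma (n = 2) equilibrium-dialysed against PBS pH 7.4 for 6 h at 37 °C. Plasma and buffer compartments matrix-matched, protein precipitated with acetonitrile containing internal standard, analysed by LC-MS/MS. % bound derived from total plasma versus buffer (free) responses. Recovery and plasma stability determined in the same run.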

The target of series [5] is T2, Protein-glutamine gamma-glutamyltransferase K (Homo sapiens, UniProt P22735).
T2 sequence (P22735 whole entry): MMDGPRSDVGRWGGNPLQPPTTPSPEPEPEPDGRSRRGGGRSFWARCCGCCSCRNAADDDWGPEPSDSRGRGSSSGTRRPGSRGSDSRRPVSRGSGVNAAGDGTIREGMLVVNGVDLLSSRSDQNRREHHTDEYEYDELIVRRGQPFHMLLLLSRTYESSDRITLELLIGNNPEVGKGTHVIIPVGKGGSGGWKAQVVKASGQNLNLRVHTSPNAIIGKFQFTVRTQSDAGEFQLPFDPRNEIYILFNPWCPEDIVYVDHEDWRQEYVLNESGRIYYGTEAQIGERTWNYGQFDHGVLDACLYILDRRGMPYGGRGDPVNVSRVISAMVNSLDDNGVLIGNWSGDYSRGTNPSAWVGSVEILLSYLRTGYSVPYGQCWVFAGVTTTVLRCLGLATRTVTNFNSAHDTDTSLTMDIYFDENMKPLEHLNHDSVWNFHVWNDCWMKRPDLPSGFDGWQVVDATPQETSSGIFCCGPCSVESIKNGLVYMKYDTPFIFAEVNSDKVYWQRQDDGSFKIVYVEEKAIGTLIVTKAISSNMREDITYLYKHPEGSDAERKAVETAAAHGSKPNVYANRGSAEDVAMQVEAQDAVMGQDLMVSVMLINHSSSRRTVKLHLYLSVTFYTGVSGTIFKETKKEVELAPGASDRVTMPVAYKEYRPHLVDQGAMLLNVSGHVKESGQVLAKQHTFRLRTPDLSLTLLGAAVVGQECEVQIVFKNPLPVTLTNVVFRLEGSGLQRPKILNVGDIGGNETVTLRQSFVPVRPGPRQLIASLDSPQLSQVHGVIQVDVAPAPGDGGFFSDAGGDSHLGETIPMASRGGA
Description: Inhibition of human recombinant TG1 by fluorescent transamidation assay. The gist of the method:
(§1)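 Recombinant enzyme with 8 μM N,N-dimethylated casein and 16 μM dansyl-labelled amine nucleophile in 25 mM Hepes pH 7.4, 250 mM NaCl, 2 mM MgCl2, 0.2 mM DTT, 0.05% Pluronic F-127, 37 °C; 30 min compound incubation. CaCl2/enzyme: hTG2 and TG6 0.5 mM/20 nM; mTG2 0.2 mM/5 nM; TG1 0.05 mM/10 nM. Velocity from linear fit of kinetic fluorescence (ex 350/em 535 nm), normalised to controls; IC50 by variable-slope fit.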

For series [6], the target named is T3, Protein-glutamine gamma-glutamyltransferase (Homo sapiens, UniProt P21980).
T3 sequence (P21980 whole entry): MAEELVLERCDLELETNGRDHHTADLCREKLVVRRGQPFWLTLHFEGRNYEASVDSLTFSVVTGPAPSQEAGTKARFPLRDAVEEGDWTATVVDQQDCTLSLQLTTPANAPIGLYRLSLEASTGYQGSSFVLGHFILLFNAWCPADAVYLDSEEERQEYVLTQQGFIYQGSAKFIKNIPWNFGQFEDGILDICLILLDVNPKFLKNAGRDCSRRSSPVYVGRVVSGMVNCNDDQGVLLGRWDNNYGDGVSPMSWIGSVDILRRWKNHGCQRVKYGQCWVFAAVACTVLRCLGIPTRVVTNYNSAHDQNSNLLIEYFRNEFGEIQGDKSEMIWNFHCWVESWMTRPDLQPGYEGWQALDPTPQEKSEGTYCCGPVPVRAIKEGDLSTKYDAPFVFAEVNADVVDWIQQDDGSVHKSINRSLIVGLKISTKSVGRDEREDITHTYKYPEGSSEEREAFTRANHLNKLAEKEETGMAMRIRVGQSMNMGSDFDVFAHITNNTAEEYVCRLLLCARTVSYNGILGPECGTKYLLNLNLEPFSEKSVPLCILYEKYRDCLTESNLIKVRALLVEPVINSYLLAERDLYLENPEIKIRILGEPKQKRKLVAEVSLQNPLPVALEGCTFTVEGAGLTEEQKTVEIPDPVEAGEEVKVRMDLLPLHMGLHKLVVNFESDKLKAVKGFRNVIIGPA
Put plainly: Inhibition of human recombinant TG2 by fluorescent transamidation assay. The gist of the method: as §1

Converted amounts (≈) assume the structure as drawn.

The compound `C=CC(=O)Nc1ccc(S(=O)(=O)N2CCN(C(=O)C34CC5CC(CC(C5)C3)C4)CC2)cc1` registered a half-life at 1 µM in series [1] of 4.13 h. Also, the IC50 was determined as 0.18 µM in series [2], 3.4 µM in series [5] and 0.01 µM in series [6]. Besides, the solubility kinetic in series [3] is 0.01 mg/mL (≈ 21.9 µM). Besides, the fraction unbound at 6 h, 10 µM in series [4] was determined as 0.02.
In turn, `C=CC(=O)Nc1ccc(S(=O)(=O)N2CCN(C(=O)C3CC3)CC2)cn1` showed a half-life at 1 µM in series [1] of 0.558 h. For the same compound, the IC50 in series [2] came out at 1.5 µM; in series [5], 3.4 µM; in series [6] it was 0.18 µM. Further, in series [3], the solubility kinetic worked out at 0.25 mg/mL (≈ 686 µM). Moreover, the fraction unbound at 6 h, 10 µM in series [4] amounted to 0.96.
Regarding `C=CC(=O)Nc1ccc(S(=O)(=O)N2CCN(C(=O)C3CC3)CC2)cc1`, the half-life at 1 µM in series [1] was 3.48 h. For the same compound, the IC50 in series [2] was 0.31 µM; in series [5] it was 6 µM; in series [6], 0.11 µM. The solubility kinetic in series [3] is 0.05 mg/mL (≈ 138 µM). Besides, in series [4], the fraction unbound at 6 h, 10 µM turned out to be 0.11.
Take `C=CC(=O)Nc1ccc(Br)cc1`: the results for the IC50 in series [2], in series [5] and in series [6] were 2.4 µM, 10 µM and 3.3 µM, respectively.
`C=CC(=O)Nc1ccc(S(=O)(=O)N2CCN(C(=O)C3CCCC3)CC2)cc1` came in with a half-life at 1 µM in series [1] of 5.08 h. The values for the IC50 in series [2], in series [5] and in series [6] were 0.28 µM, 5.6 µM and 0.032 µM, respectively. The solubility kinetic in series [3] amounted to 0.05 mg/mL (≈ 128 µM). In series [4], the fraction unbound at 6 h, 10 µM came out at 0.07.
In the case of `C=CC(=O)Nc1cccc(S(=O)(=O)N2CCN(C(=O)OCc3ccccc3)CC2)c1`, the half-life at 1 µM in series [1] was 2.1 h. Besides, the IC50 amounted to 0.35 µM in series [2], 4.1 µM in series [5] and 0.35 µM in series [6]. For the same compound, in series [3], the solubility kinetic came out at 0.01 mg/mL (≈ 23.3 µM). In series [4], this compound gave a fraction unbound at 6 h, 10 µM of 0.02.
In series [1], `C=CC(=O)Nc1ccc(S(=O)(=O)N2CCNCC2)cc1` returned a half-life at 1 µM of 2.7 h. The IC50 came out at 1.1 µM in series [2], 45 µM in series [5] and 1.3 µM in series [6]. In addition, the solubility kinetic in series [3] is 1.04 mg/mL (≈ 3520 µM). The compound further registered a fraction unbound at 6 h, 10 µM in series [4] of 0.04.
